From PubChem
Compounds with a hit are over-represented: about 5.3% of the library has one in this group of screens.
CSC inhib: blocks cancer stem cells; cancer stem cell-like cells viability, luminescence; inhibition, % at 7.5 µM; actives 1.1% (n = 300,000); AID 2717; in the data active = inhibition above about 75%; inconclusive = no clear call, values can overlap the other calls; tested in HMLE shEcad cells
Mdm2-MdmX inh: human Mdm2/MdmX binding inhibition. inhibition, % at 8 µM. SaOS-2 split-luciferase Mdm2/MdmX complementation, luminescence. O15151+Q00987. AID 485346. actives 3% (n = 330,000);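 active = inhibition of at least 50% at 8 µM in the primary screen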
Target sequence (O15151 whole entry, looked up): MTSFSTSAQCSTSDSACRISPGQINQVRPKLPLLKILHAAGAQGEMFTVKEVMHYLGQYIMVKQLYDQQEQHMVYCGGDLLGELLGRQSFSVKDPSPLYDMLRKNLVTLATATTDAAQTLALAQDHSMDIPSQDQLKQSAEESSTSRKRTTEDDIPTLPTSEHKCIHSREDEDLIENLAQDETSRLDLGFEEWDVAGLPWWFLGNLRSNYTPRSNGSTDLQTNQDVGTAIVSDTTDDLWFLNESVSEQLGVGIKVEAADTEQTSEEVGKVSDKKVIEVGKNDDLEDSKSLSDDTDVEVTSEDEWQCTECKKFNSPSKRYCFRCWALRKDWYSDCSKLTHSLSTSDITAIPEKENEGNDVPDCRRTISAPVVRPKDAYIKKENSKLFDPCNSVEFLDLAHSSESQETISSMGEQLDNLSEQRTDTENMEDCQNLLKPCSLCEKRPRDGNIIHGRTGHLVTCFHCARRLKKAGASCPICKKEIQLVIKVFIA
Target sequence (Q00987 whole entry, looked up): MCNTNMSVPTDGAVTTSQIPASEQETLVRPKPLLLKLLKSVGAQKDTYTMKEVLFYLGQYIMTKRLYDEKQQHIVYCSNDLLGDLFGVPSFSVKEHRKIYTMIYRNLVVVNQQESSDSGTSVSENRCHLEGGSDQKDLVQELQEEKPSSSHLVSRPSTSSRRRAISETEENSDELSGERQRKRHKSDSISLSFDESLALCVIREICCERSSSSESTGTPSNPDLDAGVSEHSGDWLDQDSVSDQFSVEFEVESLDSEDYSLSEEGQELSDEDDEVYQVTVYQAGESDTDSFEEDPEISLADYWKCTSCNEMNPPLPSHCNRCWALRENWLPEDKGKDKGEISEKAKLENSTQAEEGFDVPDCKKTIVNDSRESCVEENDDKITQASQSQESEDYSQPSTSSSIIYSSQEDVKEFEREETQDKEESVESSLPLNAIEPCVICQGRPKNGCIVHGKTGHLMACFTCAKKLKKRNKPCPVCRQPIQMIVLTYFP
NLRP3 yeast inh: NALP3 inhibition in yeast | Yeast reconstituted NLRP3/ASC/caspase-1, beta-gal luminescence, 24 h | inhibition, % at 10 µM | actives 0.39% (n = 330,000);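 active = inhibition of 50% or more; inactive = inhibition below 50%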;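 also: plate controls were induced DMSO wells for no effect and uninduced yeast grown without galactose for full effect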
T cruzi inh: blocks replication of Trypanosoma cruzi; AID 1885; T. cruzi beta-gal in NIH3T3, luminescence, 90 h; inhibition, % (test concentration not listed); actives 1.4% (n = 300,000);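 active = mean inhibition across valid replicates above about 55%, limit read from the data; inconclusive = mean below that limit but half or more replicates reach it; inactive = mean below it, under half of replicates reach it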;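 also: signal also drops with host cell toxicity which is not excluded here; 0% = plate median of DMSO wells and 100% = zero luminescence signal; higher percent means less beta-gal luminescence so fewer parasites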
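Assay system: NIH/3T3 host cells with β-galactosidase reporter T. cruzi; input: 5,000 host fibroblasts per well; compound: single 50 nL compound addition per well in DMSO; timing: ≥90 h infection period, 3 h prior cell attachment; measured by: GalScreen β-gal luminescence, detergent lysis, 60 min; evaluation: percent inhibition of parasite-derived β-gal signal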
Beta apoptosis: blocks beta cell apoptosis. actives 0.8% (n = 300,000). INS-1E cytokine-induced death, ATP luminescence, 48 h; percent of positive-control rescue, neutral wells zero. protection from apoptosis, % (test concentration not listed);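 active = Every replicate reaches about 75%, or at least half do and their mean reaches it too, limit read from the data; inconclusive = At least half of replicates reach the limit but their mean does not; inactive = Under half of replicates reach the limit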;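 also: 0% = cytokine-treated negative control wells and 100% = positive control rescue; higher means more ATP so stronger rescue from cytokine killing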
Calb FLC: C. albicans growth modulation with fluconazole. AID 1979. actives 0.57% (n = 300,000). C. albicans CaCi-2 (fluconazole-resistant clinical isolate) + fluconazole, Alamar Blue growth, 48 h. growth inhibition, % (no concentration beside the values);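 active = growth inhibition above about 58% in most replicates, limit read from the data, passing the limit was not always enough; inconclusive = exactly half the replicates above a set limit; inactive = most replicates below a set limit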;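 also: all wells also contain fluconazole at 8 µg/ml as a sub-toxic cotreatment; 0% = median of DMSO wells and 100% = median of geldanamycin control wells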
Starred values were filed as active, the others as inactive; ? = inconclusive; . = no result shown.

SMILES | CSC inhib | Mdm2-MdmX inh | NLRP3 yeast inh | T cruzi inh | Beta apoptosis | Calb FLC
Nc1nc(CCl)nc(Nc2ccc3ccccc3c2)n1 | . | . | . | 18.3 | . | 13.7
COc1ccc(-n2nc(C(=O)NCC(=O)N3CCCC3)c3ccccc3c2=O)c(OC)c1 | 7.0 | -5.6 | 16.2 | -9.8 | 2.9 | -1.0
CC(C)CC(=O)NCc1ccc(F)cc1 | -5.9 | 15.1 | -1.1 | -4.1 | . | 0.5
CC(C)Nc1nnc(SCc2cc(=O)n3ccsc3n2)s1 | . | -8.0 | -17.2 | -7.5 | 1.2 | -1.1
COc1ccc(-n2nc(C(=O)NCC(=O)N3CCN(c4ccc(F)cc4)CC3)c3ccccc3c2=O)c(OC)c1 | -9.5 | -2.2 | 23.0 | 8.5 | 4.3 | 98.9*
COc1cc2cc(C(=O)Nc3ccccc3)c(N)nc2cc1OC | -9.4 | 45.1 | 15.5 | 27.4 | 0.2 | 6.5
COc1ccccc1C1C(C(C)=O)=C(O)C(=O)N1c1ccc(O)cc1 (configuration not stated) | -16.9 | 13.6 | -3.9 | -5.8 | -1.6 | 2.2
Cc1nn(C(C)C(=O)c2cccc(Cl)c2)c(C)c1[N+](=O)[O-] (configuration not stated) | -5.7 | 5.6 | 6.4 | -11.8 | 3.8 | 15.9
COC(=O)C1=C(N)N(c2ccccc2C(F)(F)F)C2=C(C(=O)CCC2)C1c1ccc2c(c1)OCO2 (configuration not stated) | -11.4 | -26.0 | 12.0 | 55.9* | 0.6 | 29.1
COc1cccc(-c2c(C(=O)N/N=C/c3cccs3)nnn2-c2nonc2N)c1 | -2.9 | 13.2 | 7.1 | -5.6 | -3.0 | -4.6
O=C(N/N=C/c1ccc([N+](=O)[O-])o1)c1cn(-c2ccccc2)nc1-c1ccc(Cl)cc1 | 26.6 | -5.1 | 21.6 | 64.4* | 14.1 | -3.8
CCc1ccc(OCC(=O)Nc2ccc(S(=O)(=O)Nc3ccccn3)cc2)cc1 | 0.9 | 18.5 | 13.0 | -10.9 | -1.0 | -2.0
O=C(CCS(=O)(=O)c1cccc2nsnc12)N1CCN(C(=O)c2ccco2)CC1 | . | -15.8 | 5.2 | -3.5 | -2.2 | 56.6*
CC(C)N(C(=O)CSc1ncnc2sc(-c3ccccc3)cc12)C(C)C | . | -31.4 | 13.2 | -10.2 | 6.9 | -4.3
COc1ccc(CCCC(=O)Nc2cc(C)ccc2OC)cc1 | 2.6 | -3.2 | -1.0 | -7.8 | 7.8 | 2.5
N#Cc1ccc(OCCN2CCc3ccccc3C2)cc1 | -6.5 | -28.2 | 34.2 | 2.3 | 1.3 | 20.1
Cc1ccc(S(=O)(=O)N2CCOCC2)cc1C(=O)NCCN1C(=O)S/C(=C\c2ccccc2Cl)C1=O | -3.9 | 15.9 | 11.0 | 6.7 | 2.6 | 4.2
CCOC(=O)c1nnn(-c2ccc([N+](=O)[O-])cc2[N+](=O)[O-])c1C | 13.8 | 7.2 | 14.2 | 95.9* | 37.3 | 27.3
CCOC(=O)C1=C(c2ccccc2)NC(SCC(=O)Nc2ccc(C)cc2)=C(C#N)C1c1ccco1 (configuration not stated) | 6.0 | 34.2 | -6.2 | 64.8* | 3.3 | -1.4
COc1ccc(-n2nc(C(=O)NCC(=O)N3CCN(c4ccccc4)CC3)c3ccccc3c2=O)c(OC)c1 | -23.8 | 2.2 | 19.3 | -1.2 | 0.5 | 78.9*
CCn1nc(-c2ccccc2)c2nc3ccccc3nc21 | 2.0 | -4.9 | 9.8 | 15.6 | -1.4 | 7.9
CN(CCCOc1ccccc1Br)Cc1ccccc1 | 5.7 | 2.2 | 11.2 | 38.9 | -0.9 | -12.1
N#C/C(=C\c1cccs1)C(=O)c1ccccc1 | -6.2 | -0.7 | -12.1 | -16.7 | 3.3 | -7.9
O=C(O)CCn1cc(C2CC(c3ccccc3)=NN2c2ccccc2)c(-c2ccccc2)n1 (configuration not stated) | 10.8 | 20.3 | -2.9 | -1.9 | -2.2 | 1.5
CC(C)Cn1c(O)c(N=NC(=O)c2cccc(S(=O)(=O)N3CCCCC3)c2)c2ccccc21 | 91.4* | 37.0 | 14.0 | 12.5 | 37.5 | 25.0
SMILES | CSC inhib | Mdm2-MdmX inh | NLRP3 yeast inh | T cruzi inh | Beta apoptosis | Calb FLC
FC(F)(F)c1ccc(C2[C@H]3CN(Cc4ccc(-c5ccccc5)cc4)[C@H](c4ccccc4)C34CC2(c2ccccc2)C4)cc1 (some centres not stated) | 12.1 | 15.5 | 25.7 | -11.9 | -7.3 | -1.2
CC1C(=O)OC2C1CCC1(C)CCC(=O)C(C)C21 (configuration not stated) | 10.0 | -1.2 | 3.3 | 54.7* | -1.8 | 3.4
O=C(N/N=C\c1cn(-c2ccccc2)nc1-c1ccccc1)c1ccc(Br)o1 | 35.2 | 42.3 | 33.4 | 20.7 | 110.0* | -0.6
O=c1c2ccccc2nc(COc2ccccc2)n1/N=C/c1cc([N+](=O)[O-])ccc1O | 75.5* | 24.8 | 20.9 | 35.0 | 79.1* | -3.3
Cc1ccc(-c2nc(NCc3ccco3)c3ccccc3n2)cc1 | 96.4* | -3.8 | 8.5 | 40.4 | 6.6 | 28.3
Fc1ccc(CN2CCCCCC2)c(F)c1 | -5.2 | 5.3 | 11.6 | . | -4.8 | .
Nc1ccccc1NC(=O)c1ccccc1 | 23.1 | 9.9 | 15.6 | -3.4 | 7.4 | 6.9
CCN1CCc2c(C#N)c(NCc3ccccc3)nc(N(CC)CC)c2C1 | 9.6 | 28.6 | 26.3 | 81.7* | -2.7 | -16.3
CC(C)CNc1nc(N)c([N+](=O)[O-])c(NCc2ccccc2)n1 | -8.9 | 31.2 | 9.3 | -4.9 | -5.2 | 0.5
COCCn1c(C)cc(C2=NNC(=Nc3ccc(OC)cc3)SC2)c1C | -2.9 | 1.4 | 2.3 | 28.3 | -30.8 | ?
N/C(=N\OC(=O)c1ccccc1)c1ccccn1 | 8.4 | 41.6 | 13.2 | -15.2 | 13.5 | 3.5
Cc1cc([N+](=O)[O-])ccc1NC(=O)Nc1ccc(F)cc1F | 23.2 | 46.4 | 47.3 | 55.1* | . | 10.6
Cc1c(O)c(CN2CCCC2)cc2c1oc(=O)c1ccccc12 | 9.4 | 25.2 | 1.4 | -18.1 | 5.5 | -1.3
COc1ccccc1/C=C/C(=O)OCC(=O)NCc1ccco1 | 4.4 | -33.3 | 4.6 | -2.0 | -7.7 | 24.6
CCN(CC)CCNc1nc2cc(OC)c(OC)cc2c2nc(-c3ccccc3)nn12 | -0.6 | 19.4 | 17.0 | 64.7* | . | -3.1
CCN(CC)CCOC(=O)c1ccc(N/C=C(/C#N)c2nc(-c3ccc4c(c3)OCO4)cs2)cc1 | -5.0 | 22.0 | 15.6 | 48.6 | 112.6* | 11.0
COC1=C(Nc2ccccc2)C(=O)c2ccccc2C1=O | . | 13.7 | 17.5 | 3.2 | 95.4* | 36.6
COc1ccc(C(=O)N/N=C(\c2ccccc2)c2ccccn2)cc1 | 50.2 | . | . | ? | 113.0* | 17.0
O=C(CCN1CCOCC1)N1CCc2c([nH]c3ccccc23)C1c1cccc(Cl)c1 (configuration not stated) | -4.5 | 20.4 | 4.2 | 12.1 | 7.4 | 20.7
Cc1ccc(S(=O)(=O)NCC(=O)OCc2cc(=O)oc3c(C)c(C)ccc23)cc1C | -5.0 | -27.2 | 15.6 | . | -4.8 | .
OCc1ccc2c(c1)c(-c1ccc3c(c1)OCCO3)c(-c1ccccc1)n2-c1ccccc1 | 92.2* | 29.0 | 6.7 | . | 5.0 | .
CN1CCN(Cc2cccc(Oc3ccccc3)c2)CC1 | 24.9 | -11.5 | 8.0 | 48.7 | -4.1 | -11.7
CC1(C)Cc2c(ccc3ccccc23)C(c2cc3ccccc3oc2=O)=N1 | 43.0 | 24.4 | -11.6 | 44.0 | -6.0 | -41.8
CNC(=S)N1N=C(c2ccccc2)CC1c1ccccc1Cl (configuration not stated) | 0.5 | 9.4 | -0.5 | 14.6 | 20.9 | 65.1*
CCCC(=O)NC(=S)NNC(=O)c1ccc([N+](=O)[O-])cc1 | -9.9 | 14.6 | 11.4 | -24.1 | -0.4 | 75.7*
O=C(N/N=C/c1ccc(-c2ccccc2Cl)o1)c1ccccc1 | 63.2 | -6.7 | -1.0 | 75.0* | 5.1 | 7.8
